In ChEMBL document CHEMBL4041524, “Synthesis and Characterization of a Novel γ-Aminobutyric Acid Type A (GABAA) Receptor Ligand That Combines Outstanding Metabolic Stability, Pharmacokinetics, and Anxiolytic Efficacy” (J Med Chem, 2016):
Activity calls are given as the source filed them. The rule behind the calls is not given here.

Assays:
[1] = molecular target: T1, GABA-A receptor; alpha-2/beta-3/gamma-2 (Homo sapiens) (UniProt P18507+P28472+P47869); test: Modulation of recombinant GABA alpha2beta3gamma2 receptor (unknown origin) expressed in Xenopus laevis oocytes assessed as change in GABA-induced EC(3 to 6) current by two-electrode voltage clamp assay; assay type: cell-based
In short: (§1)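 Xenopus laevis oocytes expressing α1, α2, α3 or α5 β3γ2 GABAARs were recorded by two-electrode voltage clamp. Modulation of the GABA EC3-6 current (taken as 100%) was tested at 100 nM, 1 μM and 10 μM in the same cells. Values are mean ± SEM, n = 3–4.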

[2] = molecular target: GABA-A receptor; alpha-5/beta-3/gamma-2 (Homo sapiens) (UniProt P18507+P28472+P31644); test: Modulation of recombinant GABA alpha5beta3gamma2 receptor (unknown origin) expressed in Xenopus laevis oocytes assessed as change in GABA-induced EC(3 to 6) current at 1 uM by two-electrode voltage clamp assay; assay type: cell-based; in short: as §1
[3] = molecular target: GABA-A receptor; alpha-3/beta-3/gamma-2 (Homo sapiens) (UniProt P18507+P28472+P34903); test: Modulation of recombinant GABA alpha3beta3gamma2 receptor (unknown origin) expressed in Xenopus laevis oocytes assessed as change in GABA-induced EC(3 to 6) current by two-electrode voltage clamp assay; assay type: cell-based; in short: as §1
Mus musculus [4] = test: Toxicity in Swiss mouse assessed as change in motor coordination by measuring number of falls from the rotating rod at 30 mg/kg, ip administered 30 mins prior to testing measured for 2 mins by rotarod test relative to control; assay type: organism-based; details: in vivo
In short: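 The same mice used for marble burying were placed on a rotarod at 4 r.p.m. for 2 min. No fall was scored success, one fall partial, and two falls failure.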

Rattus norvegicus [5] = test: Anxiolytic like activity in water-deprived Sprague-Dawley rat assessed as increase in water drinking time during punished period at 30 mg/kg, po administered 30 prior to testing by Vogel conflict test relative to vehicle control; assay type: functional
In short: (§2)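 Water-deprived male Sprague-Dawley rats (n = 6–8) drank during unpunished and punished periods, with licking suppressed by mild shock in punished periods. Compounds were given 30 min before testing. Analysis was ANOVA with Dunnett's test.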

[6] = Cytotoxicity against HEK293T cells assessed as viable cells measured after 18 hrs by CellTiter-Glo assay; assay type: cell-based, HEK-293T; details: human, read-out: LD50
In short: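 HEK293T cells were exposed to compound for 18 h (n = 4). Viable cells were quantified with CellTiter-Glo, and LD50 was derived.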

[7] = molecular target: T1, GABA-A receptor; alpha-2/beta-3/gamma-2 (Homo sapiens); test: Modulation of recombinant GABA alpha2beta3gamma2 receptor (unknown origin) expressed in Xenopus laevis oocytes assessed as change in GABA-induced EC(3 to 6) current at 10 uM by two-electrode voltage clamp assay; assay type: cell-based; in short: as §1
[8] = Volume of distribution at steady state in femoral artery/vein cannulated Sprague-Dawley rat at 1 mg/kg, iv administered […] as single dose by LC-MS/MS analysis; assay type: ADME, organism-based; details: in vivo, read-out: Vdss
In short: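 Male Sprague-Dawley rats (n = 3 per time point) were dosed i.v. at 1 mg/kg. Plasma concentrations were measured at set time points, and Vdss was taken from the plasma concentration–time profile.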

[9] = Clearance in femoral artery/vein cannulated Sprague-Dawley rat at 1 mg/kg, iv administered […] as single dose by LC-MS/MS analysis; assay type: ADME, organism-based; details: in vivo
In short: (§3)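 Male Sprague-Dawley rats (n = 3 per time point) were dosed 1 mg/kg i.v. or 10 mg/kg i.p. Plasma concentrations were measured at set time points. Clearance, Vdss and T½ came from the i.v. arm, and AUC, Cmax and Tmax from the i.p. arm.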

Rattus norvegicus [10] = test: Anxiolytic like activity in water-deprived Sprague-Dawley rat assessed as increase in water drinking time during punished period at 10 mg/kg, po administered 30 mins prior to testing by Vogel conflict test relative to control; assay type: functional; in short: as §2
[11] = AUC in femoral artery/vein cannulated Sprague-Dawley rat at 10 mg/kg, ip administered […] as single dose by LC-MS/MS analysis; assay type: ADME, organism-based; details: in vivo; in short: as §3
Mus musculus [12] = test: Anxiolytic-like activity in Swiss Webster mouse marble burying model of anxiety assessed as suppression of marble burying activity at 30 mg/kg, ip administered 30 mins prior to test relative to vehicle-control; assay type: functional, organism-based
In short: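 Male NIH Swiss Webster mice (n = 10) received vehicle or compound at 10 or 30 mg/kg i.p. 30 min before marble burying testing. Sedation-like behaviour was noted by observation. Analysis was ANOVA with Dunnett's test vs vehicle.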

C#Cc1ccc2c(c1)C(c1ccccn1)=NCc1c(-c3cnco3)ncn1-2
Activity [1]: Dose-dependent effect | Activity [2]: 158% | Activity [3]: Dose-dependent effect | Activity (Mus musculus [4]): Non-Toxic | Activity (Rattus norvegicus [5]): 220% | CC50 at 18 h [6]: > 100 µM | Activity [7]: 258% | Vd [8]: 1.4 L/kg | clearance [9]: 21.7 mL/min/kg | Activity (Rattus norvegicus [10]): 240% | AUC [11]: 16.5 µM·h | Activity (Mus musculus [12]): Active
